Experimental data reported in ChEMBL document CHEMBL1125789, “Synthesis and selective class III antiarrhythmic activity of novel N-heteroaralkyl-substituted 1-(aryloxy)-2-propanolamine and related propylamine derivatives” (J Med Chem, 1991).

Key:
Canis familiaris [1] = organism: Canis familiaris; assay: Repolarization to reach -60mV, in canine Purkinje Fibers at a concentration of 0.3 uM at 300 ms (simulating tachycardia); format: functional, Canis lupus familiaris, Purkinje fiber
How it was run: (§1)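 Isolated canine Purkinje fiber bundles were driven by square-wave pulses 2.0 ms long at 2× threshold and equilibrated ≥1 h to steady state. Each concentration was superfused 45–60 min before recording, and action potentials were sampled at 4–6 sites per fiber in control and after drug, giving Vmax and APD to −60 mV.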

Canis familiaris [2] = organism: Canis familiaris; assay: Repolarization to reach -60mV, in canine Purkinje Fibers at a concentration of 1.0 uM at 300 ms (simulating tachycardia); format: functional, Canis lupus familiaris, Purkinje fiber; how it was run: as §1
Canis familiaris [3] = organism: Canis familiaris; assay: Repolarization to reach -60mV, in canine Purkinje Fibers at a concentration of 3.0 uM at 300 ms (simulating tachycardia); format: functional, Canis lupus familiaris, Purkinje fiber; how it was run: as §1
Canis familiaris [4] = organism: Canis familiaris; assay: repolarization to reach -60mV, in canine Purkinje Fibers at a concentration of 0.3 uM at 1000 ms (simulating normal heart rate); format: functional, Canis lupus familiaris, Purkinje fiber
How it was run: (§2)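 Purkinje fiber bundles were stimulated with square-wave current pulses of 2.0 ms at twice threshold and equilibrated for at least 1 h, or until action potential parameters were steady. Each concentration was superfused for 45-60 min to reach steady state. Action potentials were recorded at four to six sites per fiber, under control and after drug.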

Canis familiaris [5] = organism: Canis familiaris; assay: repolarization to reach -60mV, in canine Purkinje Fibers at a concentration of 1.0 uM at 1000 ms (simulating normal heart rate); format: functional, Canis lupus familiaris, Purkinje fiber; how it was run: as §2
Canis familiaris [6] = organism: Canis familiaris; assay: repolarization to reach -60mV, in canine Purkinje Fibers at a concentration of 3.0 uM at 1000 ms (simulating normal heart rate); format: functional, Canis lupus familiaris, Purkinje fiber; how it was run: as §2
Canis familiaris [7] = assay: Atrial effective refractory period by the compound in open chest anesthetized dog, after iv administration at a dose of 5.0 mg/kg.; format: functional, Canis lupus familiaris, Cardiac atrium; set-up: unit not given here
How it was run: (§3)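 Open-chest mongrel dogs under sodium pentobarbital anesthesia (30 mg/kg iv plus 5 mg/kg per h), paced at basic cycle length 300 ms. Atrial effective refractory period was determined by electrical stimulation before and after iv or intraduodenal compound and reported as change from control.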

Canis familiaris [8] = assay: Atrial effective refractory period by the compound in open chest anesthetized dog, after id administration at a dose of 10 mg/kg.; format: functional, Canis lupus familiaris, Cardiac atrium; conditions: route intraduodenal; how it was run: as §3
Canis familiaris [9] = assay: Heart beat by the compound in open chest anesthetized dog, after id administration at a dose of 10 mg/kg.; format: functional, Canis lupus familiaris; conditions: route intraduodenal
How it was run: (§4)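 Hemodynamics (heart rate, mean arterial pressure) recorded in pentobarbital-anesthetized (30 mg/kg iv, 5 mg/kg per h maintenance) open-chest mongrel dogs during the refractoriness study at BCL 300 ms. Readings were taken before and after iv or intraduodenal compound and expressed as change from control.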

Canis familiaris [10] = assay: Heart beat by the compound in open chest anesthetized dog, after iv administration at a dose of 5.0 mg/kg.; format: functional, Canis lupus familiaris; set-up: unit not given here; how it was run: as §4
Canis familiaris [11] = assay: Atrial conduction time by the compound in open chest anesthetized dog, after id administration at a dose of 10 mg/kg.; format: functional, Canis lupus familiaris, Cardiac atrium; conditions: route intraduodenal
How it was run: (§5)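 Mongrel dogs anesthetized with sodium pentobarbital (30 mg/kg iv, then 5 mg/kg per h), chest opened, paced at BCL 300 ms. Atrial conduction time was taken as the interval between electrograms recorded at the proximal and distal sites of the atrial recording electrode array, before and after iv or intraduodenal dosing. Values are changes from control.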

Canis familiaris [12] = assay: Atrial conduction time by the compound in open chest anesthetized dog, after iv administration at a dose of 5.0 mg/kg.; format: functional, Canis lupus familiaris, Cardiac atrium; set-up: unit not given here; how it was run: as §5
Canis familiaris [13] = assay: Mean arterial pressure by the compound in open chest anesthetized dog, after id administration at a dose of 10 mg/kg.; format: functional, Canis lupus familiaris, Artery; conditions: route intraduodenal; how it was run: as §4
Canis familiaris [14] = assay: Mean arterial pressure by the compound in open chest anesthetized dog, after iv administration at a dose of 5.0 mg/kg.; format: functional, Canis lupus familiaris, Artery; set-up: unit not given here; how it was run: as §4
Canis familiaris [15] = organism: Canis familiaris; assay: Maximum rate of rise of the upstroke of transmembrane potential, in canine Purkinje Fibers at a concentration of 0.3 uM at 1000 ms (simulating normal heart rate); format: functional; set-up: unit not given here; conditions: Canis lupus familiaris, Purkinje fiber; how it was run: as §1
Canis familiaris [16] = organism: Canis familiaris; assay: Maximum rate of rise of the upstroke of transmembrane potential, in canine Purkinje Fibers at a concentration of 0.3 uM at 300 ms (simulating tachycardia); format: functional; set-up: unit not given here; conditions: Canis lupus familiaris, Purkinje fiber; how it was run: as §1
Canis familiaris [17] = organism: Canis familiaris; assay: Maximum rate of rise of the upstroke of transmembrane potential, in canine Purkinje Fibers at a concentration of 1.0 uM at 1000 ms (simulating normal heart rate); format: functional; set-up: unit not given here; conditions: Canis lupus familiaris, Purkinje fiber; how it was run: as §1
Canis familiaris [18] = organism: Canis familiaris; assay: Maximum rate of rise of the upstroke of transmembrane potential, in canine Purkinje Fibers at a concentration of 1.0 uM at 300 ms (simulating tachycardia); format: functional; set-up: unit not given here; conditions: Canis lupus familiaris, Purkinje fiber; how it was run: as §1
Canis familiaris [19] = organism: Canis familiaris; assay: Maximum rate of rise of the upstroke of transmembrane potential, in canine Purkinje Fibers at a concentration of 3.0 uM at 1000 ms (simulating normal heart rate); format: functional; set-up: unit not given here; conditions: Canis lupus familiaris, Purkinje fiber; how it was run: as §1
Canis familiaris [20] = organism: Canis familiaris; assay: Maximum rate of rise of the upstroke of transmembrane potential, in canine Purkinje Fibers at a concentration of 3.0 uM at 300 ms (simulating tachycardia); format: functional; set-up: unit not given here; conditions: Canis lupus familiaris, Purkinje fiber; how it was run: as §1
Canis familiaris [21] = assay: Ventricular effective refractory period by the compound in open chest anesthetized dog, after id administration at a dose of 10 mg/kg.; format: functional, Canis lupus familiaris, Heart; conditions: route intraduodenal
Canis familiaris [22] = assay: Ventricular effective refractory period by the compound in open chest anesthetized dog, after iv administration at a dose of 5.0 mg/kg.; format: functional, Canis lupus familiaris, Heart; set-up: unit not given here
Canis familiaris [23] = assay: Ventricular conduction time by the compound in open chest anesthetized dog, after iv administration at a dose of 5.0 mg/kg.; format: functional, Canis lupus familiaris, Heart; set-up: unit not given here
How it was run: (§6)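 Mongrel dogs were anesthetized with sodium pentobarbital (30 mg/kg iv, then 5 mg/kg per h), the chest opened, and the heart paced at BCL 300 ms. Compound was given iv or intraduodenally. Ventricular conduction time was taken as the interval between electrograms at the proximal and distal sites of the recording electrode array. 2-5 dogs per dose.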

Canis familiaris [24] = assay: Ventricular conduction time by the compound in open chest anesthetized dog, after id administration at a dose of 10 mg/kg.; format: functional, Canis lupus familiaris, Heart; conditions: route intraduodenal; how it was run: as §6

CN(Cc1ccc2ccccc2n1)CC(O)COc1ccc(NS(C)(=O)=O)cc1 (centres undefined)
APD (Canis familiaris [1]): 8%
APD (Canis familiaris [2]): 19%
APD (Canis familiaris [3]): 27%
APD (Canis familiaris [4]): 19%
APD (Canis familiaris [5]): 43%
APD (Canis familiaris [6]): 62%
AERP (Canis familiaris [7]): 45
AERP (Canis familiaris [8]): 31
HR (Canis familiaris [9]): -15
HR (Canis familiaris [10]): -18
ACT (Canis familiaris [11]): -4
ACT (Canis familiaris [12]): -9
MBP (Canis familiaris [13]): -5
MBP (Canis familiaris [14]): -9
Vmax (Canis familiaris [15]): -2
Vmax (Canis familiaris [16]): 5
Vmax (Canis familiaris [17]): 6
Vmax (Canis familiaris [18]): 15
Vmax (Canis familiaris [19]): -7
Vmax (Canis familiaris [20]): -9
VERP (Canis familiaris [21]): 20
VERP (Canis familiaris [22]): 21
VCT (Canis familiaris [23]): -2
VCT (Canis familiaris [24]): 1
